In ChEMBL document CHEMBL4041529, “Structure-Guided Design of EED Binders Allosterically Inhibiting the Epigenetic Polycomb Repressive Complex 2 (PRC2) Methyltransferase” (J Med Chem, 2017):

Tests used:
Polycomb protein EED [1] = biological target: T1, Polycomb protein EED (Homo sapiens, UniProt O75530); assay: Inhibition of human PRC2-EED (76 to 441 residues) expressed in Escherichia coli BL21 (DE3) using histone H3[21 to 44, K27MeO] as substrate and SAM as co-factor measured after 2 hrs by LC-MS/MS method
[2] = Dissociation constant, pKa of the compound by electrophoresis/potentiometric method; assay type: physicochemical
Polycomb protein EED [3] = biological target: T1, Polycomb protein EED; assay: Inhibition of EED in human G401 cells assessed as reduction in H3K27 methylation measured after 48 hrs by ELISA method; assay type: cell-based
Method in brief: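 G-401 rhabdoid cells at 37 °C, 5% CO2 were seeded, grown 24 h, then given serial dilutions for 48 h against a matched DMSO control. Cells were PBS-washed, lysed in 0.4 N HCl for 30 min at 4 °C and neutralized. Lysate was coated overnight at 4 °C, blocked with TBST/5% BSA, then probed with antibody and ECL. H3K27Me3 was normalized to H3, and IC50 came from a dose-response fit.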

Polycomb protein EED [4] = biological target: T1, Polycomb protein EED; assay: Binding affinity to human methionine-13Cepsilon-methyl labeled PRC2-EED (76 to 441 residues) expressed in Escherichia coli BL21 (DE3) by 2D NMR method
Method in brief: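 2D [13C,1H]-HSQC at 600 MHz, 296 K, on 40 μM selectively methionine-13Cε-methyl-labeled EED76–441 in 25 mM d-Tris pH 8, 150 mM NaCl, 2 mM d-DTT, 10% D2O. The protein was titrated with increasing ligand, and KD was derived from the chemical shift perturbations.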

Pfeiffer = assay: Antiproliferative activity against human Pfeiffer cells harboring EZH2 mutant measured after 6 days by CellTiter-Glo assay; assay type: functional, cell-based; conditions: for EC50: 144 h
Method in brief: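 Exponentially growing Pfeiffer B-lymphocyte cells were exposed to compound for 6 days. Growth was read by CellTiter-Glo luminescence. Percent inhibition was taken versus a DMSO control, and IC50 was obtained by curve fitting.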

T1 sequence (O75530 whole entry, the tested form may be a part): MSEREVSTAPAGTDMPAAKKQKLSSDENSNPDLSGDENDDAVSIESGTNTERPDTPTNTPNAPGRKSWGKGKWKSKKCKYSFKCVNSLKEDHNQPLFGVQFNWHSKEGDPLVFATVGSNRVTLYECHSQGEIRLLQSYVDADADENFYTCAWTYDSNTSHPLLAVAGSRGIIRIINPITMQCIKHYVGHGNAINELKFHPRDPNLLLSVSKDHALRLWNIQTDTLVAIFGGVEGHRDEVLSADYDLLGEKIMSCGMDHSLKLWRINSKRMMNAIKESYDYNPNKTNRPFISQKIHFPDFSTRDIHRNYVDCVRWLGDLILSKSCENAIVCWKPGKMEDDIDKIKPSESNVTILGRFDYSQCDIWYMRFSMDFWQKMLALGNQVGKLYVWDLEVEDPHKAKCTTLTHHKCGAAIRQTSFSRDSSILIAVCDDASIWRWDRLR

SMILES	IC50 (Polycomb protein EED [1])	pKa [2]	IC50 (Polycomb protein EED [3])	further results
c1cc(CC2CCCNC2)c2ccoc2c1 (centres undefined)	40 µM	9.8		
N=C(N)N1CCCC(Cc2cccc3c2OCO3)C1 (centres undefined)	3.9 µM	> 11	1.6 µM	
COc1ccc(CC2CCCNC2)cc1 (centres undefined)	> 500 µM			
NC(=O)N1CCCC(Cc2cccc3ccoc23)C1 (centres undefined)	174 µM			
Nc1ncc2n1CC(Cc1cccc3occc13)CC2 (centres undefined)	2.7 µM		12.4 µM	
CC(C)c1nc(N)n2c1CCC(Cc1ccccc1F)C2 (centres undefined)	7.9 µM			
COc1cccc(CC2CCCN(C(=N)N)C2)c1 (centres undefined)	43 µM	> 11		

The next lines start with results.

IC50 (Polycomb protein EED [1])	pKa [2]	IC50 (Polycomb protein EED [3])	SMILES	further results
2.8 µM		2.5 µM	N=C(N)N1CCCC(Cc2cccc3ccoc23)C1 (centres undefined)	
1.3 µM	9.2	1 µM	Nc1ncc2n1CC(Cc1cccc3c1OCO3)CC2 (centres undefined)	
95 µM	9.9		COc1cccc(CC2CCCNC2)c1 (centres undefined)	Kd (Polycomb protein EED [4]): 32 µM
2.1 µM	> 11	2.5 µM	N=C(N)N1CCCC(Cc2cccc3occc23)C1 (centres undefined)	
119 µM			COc1cc(CC2CCCNC2)ccc1F (centres undefined)	
1.3 µM		2.9 µM	COc1ccc(F)c(CC2CCc3c(C(C)C)nc(N)n3C2)c1 (centres undefined)	EC50 (Pfeiffer): 4.4 µM
35 µM			c1cc(CC2CCCNC2)c2c(c1)OCO2 (centres undefined)	
0.43 µM		2 µM	CC(C)c1nc(N)n2c1CCC(Cc1cccc3c1OCO3)C2 (centres undefined)	Activity (Pfeiffer): Dose-dependent effect; EC50 (Pfeiffer): 3.4 µM
95 µM			c1cc(CC2CCCNC2)c2occc2c1 (centres undefined)	
> 500 µM			c1ccc(CC2CCCNC2)cc1 (centres undefined)	
